The series in a line: Toxicity liver stage against HepG2, at 10uM. The class given is cell-based. Set-up: test concentration 10 uM, cell line HepG2-A16-CD81EGFP. As to conditions: human, HepG2-A16-CD81EGFP cells; read-out: INHIBITION
In a few lines: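 Uninfected HepG2-A16-CD81EGFP cells, 3 × 10^3 per well, 1536-well, plated on prespotted compound at 10 μM final, parasite-free screening media added to match infected plates; puromycin 10 μM positive, DMSO 0.5% negative; run in parallel with 48 h PbLuc assay at 37 °C, 5% CO2; viability by CellTiter-Glo luminescence, normalized to controls.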
For `NC(=O)Cn1cnc2nc3n(c2c1=O)CCC3`, the cytotoxicity at 10 µM worked out at 2.96%.
As for `Cn1ccnc1CN1C[C@H]2CN(S(=O)(=O)c3ccccc3)CCN2C1=O`, the cytotoxicity at 10 µM was found to be 8.36%.
`CC(C)(C)c1c[nH]c([C@@H]2COCCN2C2CCCCC2)n1`: the cytotoxicity at 10 µM was -1.6%.
`CC1CCN(c2ccc(=O)n(CC(=O)N(C)Cc3ccccc3)n2)CC1`: the cytotoxicity at 10 µM turned out to be 4.84%.
Regarding `Cn1nnn(-c2ccc(NS(=O)(=O)c3ccc(Br)cc3)cc2)c1=O`, the cytotoxicity at 10 µM is -2.77%.
The value for `O=C(NCCn1cnc(C2CCCC2)cc1=O)NCc1cccs1` was -7.05%.
The value for `CNC(=O)CN1C(=O)CCC12CCCN(Cc1ccccn1)C2` (stereo not given) was 4.5%; that for `O=C1N(Cc2cccc(F)c2)CCC12CCCNC2` (stereo not given) was -5.19%.
Under `CCN1C(=O)CCCC12CCCN(C(=O)c1sccc1C)C2` (stereo not given) stands 3.73%; under `CCN1C(=O)CCCC12CCCN(C(=O)c1cc(C)oc1C)C2` (stereo not given), 4.09%.
Take `c1cnc(N2CC3(CCN(C4CCOC4)CC3)c3ccccc32)nc1` (stereo not given): the cytotoxicity at 10 µM was -4.2%.
On to `CCC(=O)N1CC[C@H]2C(=O)N(Cc3ccc(OC)cc3)CCO[C@H]2C1`, for which the cytotoxicity at 10 µM is -114%.
Under `Cc1cccc(CN2CC3C[C@]3(NC(=O)c3ccoc3)C2)n1` (stereo not given in full) stands -147%; under `Cn1cncc1CN1CCC2(CC1)CCN2c1ncccn1`, 9.61%.
The value for `COc1cccc(CC(=O)N2CCc3nc(C(N)=O)sc3CC2)c1` was 9.94%; that for `Fc1cnc(N2CCOCC3(CCCNC3)C2)nc1` (stereo not given) was -5.36%.
With `Cc1ccccc1C(=O)N1CCCn2nnc(Cn3cccn3)c2C1`, the cytotoxicity at 10 µM amounted to 9.94%.
Under `Cc1ccc(CN2CC3(CCN(C(=O)Cc4ccc(Cl)cc4)C3)C2)o1` stands 6.11%; under `COc1cccc(-n2nc(C(C)=O)c(C(C)=O)c2C)c1`, 9.51%; under `CCNC(=O)c1ccc2c(c1)nc1n2CCN(C(C)C)C1`, 9.35%.
Under `CC(=O)c1c(C)nn(S(=O)(=O)c2ccc(Cl)cc2)c1C` stands -6.74%; under `COC(=O)c1ccccc1NC(=O)c1nc2ccccc2n(C)c1=O`, -9.99%; under `COCCO[C@@H]1C[C@H]2CN(C(=O)c3ccc(C)nc3)CCN2C1`, -2.2%.
For the compound `CC(Oc1ccc2c(c1)OCO2)C(=O)Nc1ccon1` (stereo not given), the cytotoxicity at 10 µM is 1.09%.
Regarding `O=C(NC1CC1)c1cc(Sc2ncccn2)ccn1`, the cytotoxicity at 10 µM was 0.493%.
As to `O=C(O)c1ccccc1-c1cnc(CNC(=O)C2CCOCC2)nc1`, the cytotoxicity at 10 µM was -3.99%.
Under `CC(C)C(=O)N1CCC(C)(c2cc[nH]n2)CC1` stands 1.96%; under `OCCOc1cc(F)ccc1NCc1ccc(F)c(F)c1`, -6.38%; under `Cc1nnc(NCc2ccc(F)cc2)o1`, 0.217%.
Under `CC(c1nc(C2CC2)no1)N1CCC(NS(=O)(=O)c2cccs2)CC1` (stereo not given) stands 6.4%.
`CCOC(=O)C1(O)CCN(C(=O)Nc2cccc(F)c2)CC1`: the cytotoxicity at 10 µM was -144%.
As to `CN(CC(=O)NCCC#N)C(c1ccccc1)c1ccccc1`, the cytotoxicity at 10 µM worked out at 6.51%.
As to `COC(=O)c1ccc(F)c(S(=O)(=O)Nc2ccc(C(N)=O)cc2)c1`, the cytotoxicity at 10 µM came to 3.63%.
`CCC(CC)C(=O)NS(=O)(=O)CCc1ccccc1`: the cytotoxicity at 10 µM was determined as 1.76%.
The value for `C[C@@H]1CN(Cc2ccccc2F)CC(C(N)=O)O1` (stereo not given in full) was 1.95%; that for `Cc1cc(CSc2ccccn2)on1` was 8.4%.
Turning to `CCc1ocnc1C(=O)N1CCOCC1CC(=O)c1ccccc1` (stereo not given), the cytotoxicity at 10 µM turned out to be 5.92%.
For the compound `O=C(CN1CCS(=O)(=O)CC1)NC1CCCc2ccccc21` (stereo not given), the cytotoxicity at 10 µM was -0.82%.
Turning to `Cc1nc(CN2CCN(C(=O)c3scnc3C)CC2)cs1`, the cytotoxicity at 10 µM was 0.524%.
For `CNS(=O)(=O)CC(=O)N1CC2(CCCC2)c2c(F)cccc21`, the cytotoxicity at 10 µM is -1.21%.
The value for `Cc1cc(C(=O)Nc2ccc(OCC3CCOCC3)cc2)[nH]n1` was -7.04%; that for `CC(C)N(CC(N)=O)Cc1csc(-c2ncccn2)n1` was 5.85%.
On to `CC(C(=O)NC1CC1)S(=O)(=O)c1cc2c(cc1Cl)OCCO2` (stereo not given), for which the cytotoxicity at 10 µM was -13.9%.
With `CCn1nc(C)cc1C(=O)N1CCOc2cc(C)ccc21`, the cytotoxicity at 10 µM amounted to 10.5%.
The value for `CCc1n[nH]c(C2CN(Cc3csc(COC)n3)CCO2)n1` (stereo not given) was 0.753%.
The value for `Cc1ccc(N2CCCC3(CCN(C(=O)C4CC4)C3)C2)nn1` (stereo not given) was -109%; that for `O=C1NCC2(CCCN(C(=O)Nc3ccc4occc4c3)CC2)O1` (stereo not given) was 2.09%; that for `CCCc1nc(C)cc(NCCc2nnc(N)s2)n1` was 3.07%.
The value for `CCc1nc(C)c([C@H]2CN(C)C[C@@H]2C(=O)Nc2cccc3cn[nH]c23)[nH]1` was -3.44%; that for `CCn1nc(C)c(CCn2ccnc2-c2cc3n(n2)CCNC3)c1C` was 5.15%.
On to `COc1ccccc1OCCCc1cc(C)nc(N)n1`, for which the cytotoxicity at 10 µM came to 0.915%.
Under `COC(=O)[C@H]1C[C@@H](O)CCN1S(=O)(=O)c1cc(Cl)ccc1OC` stands 5.1%; under `Cc1cc(C)c(C#N)c(N2CCC3(CCCN(CCO)C3=O)C2)n1` (stereo not given), 0.854%.
With `CCc1ccc(CN2CCC(CNC(=O)c3ccc(C)nc3)C2)nc1` (stereo not given), the cytotoxicity at 10 µM was 7.78%.
The value for `O=C(Cc1ccccc1C(F)(F)F)N1CCC2(CC1)[C@H](O)C[C@@H]2O` was -4.87%.
The value for `CC(=O)c1cc(CN2CCCC2c2nc3ccc(C)cc3[nH]2)cs1` (stereo not given) was 3.01%; that for `CN1C[C@@H](n2cnc(-c3ccccc3)c2-c2nccn2C)C[C@H]1C(=O)O` was -0.338%; that for `Cc1cc2nc(C(C)C)cc(N3CCC(Oc4ncccn4)CC3)n2n1` was 13.9%.
The value for `O=C(c1ccc2sccc2c1)N1CCC(C(=O)O)(n2cccn2)CC1` was -2.77%; that for `O=C(NC1CCCNC1)c1cc(COc2cccc(C(F)(F)F)c2)[nH]n1` (stereo not given) was -1.31%; that for `Cc1[nH]c2c(C)ccc(C)c2c1CC(=O)NCCNc1cccnc1` was 0.393%.
Turning to `COCCN(Cc1cccs1)c1nc(CCN)nc2ccccc12`, the cytotoxicity at 10 µM worked out at 4.49%.
The value for `Cc1cc(C(=O)N2CCC(C)CC2)ccc1NS(C)(=O)=O` was 3.09%; that for `Cc1c(C(=O)NCC2CCN(Cc3c[nH]cn3)C2)[nH]c2ccccc12` (stereo not given) was -9.8%.
Turning to `COCc1nc(CNc2cc(C)nc(N3CCCCC3)n2)no1`, the cytotoxicity at 10 µM came to 9.84%.
Under `CN1CCN(Cc2nnc(C3CCN(CC4CC4)CC3)n2C)CC1` stands -13.6%; under `c1cnc(-c2nc(CN3CCCC(N4CCCC4)C3)cs2)nc1` (stereo not given), -12%.
For `COc1cccc(CC(=O)N2CCC(NCc3c[nH]nc3C)CC2)c1`, the cytotoxicity at 10 µM is -8.98%.
Take `COc1c(C2CCCN2C(=O)c2ccc3c(c2)OCO3)c(C)nn1C` (stereo not given): the cytotoxicity at 10 µM was -13.4%.
As for `Cc1nnc2n1CCN(Cc1nc(-c3ccoc3)no1)C2`, the cytotoxicity at 10 µM was -5.86%.
Under `CC(C)c1nc(CNCC2CCCN2c2cccnn2)cs1` (stereo not given) stands -4.84%; under `Cc1occc1C(=O)Nc1cnn(CCN2CCOCC2)c1`, -10%; under `Cc1cnn(CC2CCCN2C(=O)c2cccc(-n3ccc(C)n3)c2)c1` (stereo not given), -19.2%.
Under `CC(C)(C)c1nc(CN2CCC(c3ccnn3CCO)CC2)no1` stands -5.22%; under `Cc1cccnc1CNC(=O)N(CCCO)C1CCc2ccccc21` (stereo not given), -11.4%.
The value for `O=C(Cn1c(-c2ccco2)cc2cccnc21)N1CCCC1` was -4.04%; that for `O=C1CCC2(CCC(NC3CCOC3)CC2)N1Cc1ccccc1` (stereo not given) was -5.54%.
Consider `Cn1cc(C(=O)N[C@@H]2CN(Cc3ccc(F)cc3)[C@@H]3CCCO[C@@H]32)cn1`, for which the cytotoxicity at 10 µM was -1.31%.
The value for `CCN(CC)CC1CN(Cc2cccc(C#N)c2)Cc2nccn2C1` (stereo not given) was -127%; that for `CN1CC(=O)N(c2cccc(F)c2)CC12CCN(Cc1ccncc1)C2` (stereo not given) was 5.69%; that for `Cc1ccc(N2CC3(COCCN(Cc4nccs4)C3)OCC2=O)s1` (stereo not given) was -13.5%.
The value for `Cc1ccnc(OC[C@@]23CCO[C@@H]2CCN(C2CCC2)C3)n1` was 8.01%.
As for `CCc1ccc(CN2CCC3(CC2)C(=O)N(C)CCN3CC2CC2)cc1`, the cytotoxicity at 10 µM is 5.68%.
Turning to `Cc1ccc(CN2Cc3c(C(=O)N4CCOCC4)nn(C)c3C2)s1`, the cytotoxicity at 10 µM amounted to 6.15%.
Take `Cn1cc(CN2CCCC23CCN(C(=O)c2ccccn2)CC3)cn1`: the cytotoxicity at 10 µM is -1.94%.
The value for `O=C(NCc1ccccn1)[C@]12COC[C@H]1CN(Cc1cccnc1)C2` was 5.64%; that for `O=C(c1ccncc1)N1CCC2(CC1)C(=O)Nc1ccccc12` was -146%.
As to `O=C(c1cccs1)N1C[C@@H]2OCCN(CC3CCCO3)[C@@H]2C1` (stereo not given in full), the cytotoxicity at 10 µM is -2.24%.
`Cn1cc(CN2CC[C@@H]3[C@@H](CO[C@H]3CNC(=O)c3ccco3)C2)cn1`: the cytotoxicity at 10 µM was -142%.
The value for `COCCN1CCc2cc(C(=O)O)c(NCC3CC3)nc2CC1` was 4.21%; that for `CCN1C(=O)[C@H]2CN(CC(C)C)C[C@H]2C12CCN(C(=O)NC(C)C)CC2` was 4.89%; that for `c1ccc(CO[C@H]2CO[C@@]3(CCCN(Cc4cccnc4)C3)C2)nc1` was -6.37%.
As for `COC1C[C@@H]2CN(C(=O)c3ccc(C)s3)C[C@@H]2C1` (stereo not given in full), the cytotoxicity at 10 µM was -2%.
As for `CCC=C(C)C(=O)N1CSCC1C(=O)N(C)CCc1ccncc1` (stereo not given), the cytotoxicity at 10 µM was -9.72%.
Under `O=C(c1ccc[nH]1)N1C[C@@H]2CC[C@H]1CN(c1ncccn1)C2` stands -7.12%.
